# Data published in ChEMBL document CHEMBL1153191, “Triazole oxytocin antagonists: Identification of an aryloxyazetidine replacement for a biaryl substituent” (Bioorg Med Chem Lett, 2010).
# How the values were obtained:
# Rattus norvegicus [1] = experiment: Volume of distribution in rat at 0.5 mg/kg, po; type: ADME, organism-based; design: dose 0.5 mg/kg, route oral; details: in vivo
# Vasopressin V2 receptor = Vasopressin V2 receptor (Homo sapiens, UniProt P30518); experiment: Antagonist activity at human cloned vasopressin V2 receptor by cell based beta lactamase assay; type: functional
# Liver microsomes = experiment: Intrinsic clearance in human liver microsomes; type: ADME, Microsome
# Oxytocin receptor = biological target: T1, Oxytocin receptor (Homo sapiens, UniProt P30559); experiment: Antagonist activity at human cloned oxytocin receptor by cell based beta lactamase assay; type: functional
# T1 sequence (P30559 whole entry): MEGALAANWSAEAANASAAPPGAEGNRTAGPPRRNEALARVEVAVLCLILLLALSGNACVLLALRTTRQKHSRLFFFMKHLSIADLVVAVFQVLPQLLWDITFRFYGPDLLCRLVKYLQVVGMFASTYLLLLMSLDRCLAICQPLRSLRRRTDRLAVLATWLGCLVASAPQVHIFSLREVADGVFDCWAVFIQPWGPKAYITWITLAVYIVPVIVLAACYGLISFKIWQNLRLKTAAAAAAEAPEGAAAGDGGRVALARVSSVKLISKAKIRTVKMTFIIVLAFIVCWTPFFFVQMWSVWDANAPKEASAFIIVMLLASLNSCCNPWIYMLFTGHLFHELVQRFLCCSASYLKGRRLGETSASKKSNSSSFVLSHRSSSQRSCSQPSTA
# Vasopressin V1a receptor = Vasopressin V1a receptor (Homo sapiens, UniProt P37288); experiment: Antagonist activity at human cloned vasopressin V1a receptor by cell based beta lactamase assay; type: functional
# [2] = Half life in rat at 2 mg/kg, po; type: ADME, organism-based; design: dose 2 mg/kg, route oral; details: in vivo
# Procedure, shortened: (§1)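 Pharmacokinetic parameters from oral dosing of a suspension of fully crystalline material, at 2 mg/Kg in rat and 0.2 mg/Kg in dog.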
# Rattus norvegicus [3] = experiment: Volume of distribution in rat at 2 mg/kg, po; type: ADME, organism-based; design: dose 2 mg/kg, route oral; details: in vivo; procedure, shortened: as §1
# [4] = Half life in dog at 0.2 mg/kg, po; type: ADME, organism-based, Canis lupus familiaris; design: dose 0.2 mg/kg, route oral; details: in vivo; procedure, shortened: as §1
# [5] = Oral bioavailability in rat at 2 mg/kg; type: ADME, organism-based; details: in vivo
# Procedure, shortened: (§2)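 Oral bioavailability from oral dosing of a suspension of fully crystalline material, at 2 mg/Kg in rat and 0.2 mg/Kg in dog, calculated by comparison with iv pharmacokinetic data.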
# Canis familiaris = experiment: Volume of distribution in dog at 0.2 mg/kg, po; type: ADME, organism-based, Canis lupus familiaris; design: dose 0.2 mg/kg, route oral; details: in vivo; procedure, shortened: as §1
# [6] = biological target: Kappa-type opioid receptor (Homo sapiens, UniProt P41145); experiment: Binding affinity to kappa opioid receptor
# [7] = biological target: Growth hormone secretagogue receptor type 1 (Homo sapiens, UniProt Q92847); experiment: Binding affinity to ghrelin receptor
# [8] = Aqueous solubility at pH 7.5; type: physicochemical; details: buffer
# Procedure, shortened: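 Aqueous solubility was measured on fully crystalline material at pH 7.5.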
# [9] = Clearance in dog at 0.2 mg/kg, po; type: ADME, organism-based, Canis lupus familiaris; design: dose 0.2 mg/kg, route oral; details: in vivo; procedure, shortened: as §1
# Substance-P receptor = Substance-P receptor (Homo sapiens, UniProt P25103); experiment: Binding affinity to NK1 receptor
# [10] = Oral bioavailability in dog at 0.2 mg/kg, po; type: ADME, organism-based, Canis lupus familiaris; details: in vivo; procedure, shortened: as §2
# [11] = Clearance in rat at 2 mg/kg, po; type: ADME, organism-based; design: dose 2 mg/kg, route oral; details: in vivo; procedure, shortened: as §1
# Sequence of Vasopressin V1a receptor (P37288 whole entry): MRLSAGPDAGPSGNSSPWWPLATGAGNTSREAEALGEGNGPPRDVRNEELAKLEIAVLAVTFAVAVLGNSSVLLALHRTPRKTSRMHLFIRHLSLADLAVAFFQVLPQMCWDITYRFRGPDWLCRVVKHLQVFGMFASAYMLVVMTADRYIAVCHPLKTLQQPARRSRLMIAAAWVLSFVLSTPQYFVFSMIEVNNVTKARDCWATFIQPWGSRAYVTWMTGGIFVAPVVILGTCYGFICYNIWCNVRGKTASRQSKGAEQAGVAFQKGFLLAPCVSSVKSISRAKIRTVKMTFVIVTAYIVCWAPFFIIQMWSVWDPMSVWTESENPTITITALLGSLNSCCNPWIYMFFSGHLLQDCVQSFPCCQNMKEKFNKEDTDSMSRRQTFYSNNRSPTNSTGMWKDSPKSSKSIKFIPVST
# Sequence of Vasopressin V2 receptor (P30518 whole entry): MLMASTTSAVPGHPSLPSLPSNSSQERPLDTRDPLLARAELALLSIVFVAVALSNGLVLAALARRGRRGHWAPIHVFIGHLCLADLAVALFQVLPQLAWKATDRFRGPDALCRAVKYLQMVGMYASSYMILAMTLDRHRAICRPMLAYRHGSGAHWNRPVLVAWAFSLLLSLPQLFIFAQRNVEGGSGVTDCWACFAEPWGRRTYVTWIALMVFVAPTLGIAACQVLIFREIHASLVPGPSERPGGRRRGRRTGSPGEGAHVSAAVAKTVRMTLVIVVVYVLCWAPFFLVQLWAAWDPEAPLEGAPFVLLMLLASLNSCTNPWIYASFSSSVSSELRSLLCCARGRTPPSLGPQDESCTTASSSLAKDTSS
# Sequence of Growth hormone secretagogue receptor type 1 (Q92847 whole entry): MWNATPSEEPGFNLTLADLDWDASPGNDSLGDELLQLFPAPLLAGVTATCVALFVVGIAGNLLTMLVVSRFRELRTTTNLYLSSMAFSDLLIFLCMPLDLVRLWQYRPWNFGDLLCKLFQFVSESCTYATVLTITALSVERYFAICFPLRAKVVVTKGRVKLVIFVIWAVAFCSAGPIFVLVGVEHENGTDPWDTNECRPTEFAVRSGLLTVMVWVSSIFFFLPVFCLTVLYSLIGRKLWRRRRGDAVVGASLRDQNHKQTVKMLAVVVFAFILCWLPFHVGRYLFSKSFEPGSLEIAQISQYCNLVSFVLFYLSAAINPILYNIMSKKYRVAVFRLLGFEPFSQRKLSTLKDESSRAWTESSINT
# Sequence of Kappa-type opioid receptor (P41145 whole entry): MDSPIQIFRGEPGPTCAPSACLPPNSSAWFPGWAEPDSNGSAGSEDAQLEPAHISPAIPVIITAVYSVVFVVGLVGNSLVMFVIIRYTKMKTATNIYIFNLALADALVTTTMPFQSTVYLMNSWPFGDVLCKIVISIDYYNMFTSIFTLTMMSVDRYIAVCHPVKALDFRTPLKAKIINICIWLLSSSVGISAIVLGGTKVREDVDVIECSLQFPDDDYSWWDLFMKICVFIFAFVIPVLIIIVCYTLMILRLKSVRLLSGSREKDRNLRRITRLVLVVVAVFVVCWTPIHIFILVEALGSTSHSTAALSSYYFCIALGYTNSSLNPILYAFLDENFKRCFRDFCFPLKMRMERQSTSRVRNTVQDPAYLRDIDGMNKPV
# Sequence of Substance-P receptor (P25103 whole entry): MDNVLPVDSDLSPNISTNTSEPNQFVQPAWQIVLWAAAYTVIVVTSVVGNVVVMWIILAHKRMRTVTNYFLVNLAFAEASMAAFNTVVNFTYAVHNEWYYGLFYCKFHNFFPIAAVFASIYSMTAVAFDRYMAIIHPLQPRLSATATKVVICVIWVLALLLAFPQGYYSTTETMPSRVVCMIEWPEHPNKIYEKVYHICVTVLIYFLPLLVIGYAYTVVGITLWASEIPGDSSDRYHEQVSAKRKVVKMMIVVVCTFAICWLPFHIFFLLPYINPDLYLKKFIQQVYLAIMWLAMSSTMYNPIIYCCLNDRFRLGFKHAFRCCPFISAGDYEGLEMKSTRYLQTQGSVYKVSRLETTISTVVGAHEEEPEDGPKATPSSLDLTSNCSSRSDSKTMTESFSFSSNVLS
SMILES,Ki (Vasopressin V2 receptor),clearance (Liver microsomes),Ki (Oxytocin receptor),Ki (Vasopressin V1a receptor),other results
COc1ccc(-n2c(C)nnc2-c2cnc(-c3ccc(F)cc3C)cn2)cn1,> 10000 nM,–,–,–,Vd (Rattus norvegicus [1]): 4.4 L/kg
COCc1nnc(N2CC[C@@H](Oc3ccccc3C)C2)n1-c1ccc(OC)nc1,> 10000 nM,–,28.5 nM,255 nM,–
COCc1nnc(N2CC(Oc3ccccc3Cl)C2)n1-c1ccc(OC)nc1,> 10000 nM,21 µL/min/mg,32.5 nM,1340 nM,–
COc1ccc(-n2c(C)nnc2N2CCC(Oc3ccccc3)CC2)cn1,> 10000 nM,–,114 nM,127 nM,–
COc1ccc(-n2c(C)nnc2N2CCC(Oc3ccccc3C)CC2)cn1,> 10000 nM,–,5.4 nM,21.6 nM,–
COCc1nnc(N2CCC(Oc3ccccc3C)CC2)n1-c1ccc(OC)nc1,> 10000 nM,–,2.2 nM,24.4 nM,–
COCc1nnc(N2CC[C@H](Oc3ccccc3C)C2)n1-c1ccc(OC)nc1,> 10000 nM,–,207 nM,522 nM,–
COc1ccc(-n2c(C)nnc2N2CC(Oc3ccccc3)C2)cn1,> 10000 nM,< 7 µL/min/mg,304 nM,> 10000 nM,–
COc1ccc(-n2c(C)nnc2N2CCC(Oc3cccc(F)c3C)CC2)cn1,> 10000 nM,24 µL/min/mg,2.6 nM,–,–
COc1ccc(-n2c(C)nnc2N2CC[C@@H](Oc3ccccc3)C2)cn1,> 10000 nM,–,170 nM,1840 nM,–
COc1ccc(-n2c(C)nnc2N2CCC(Oc3cc(F)cc(F)c3C)CC2)cn1,> 10000 nM,–,0.4 nM,175 nM,–
COCc1nnc(N2CC[C@@H](Oc3cc(F)cc(F)c3C)C2)n1-c1ccc(OC)nc1,> 10000 nM,107 µL/min/mg,5.8 nM,1000 nM,–

# The next lines start with results.
Ki (Vasopressin V2 receptor),clearance (Liver microsomes),Ki (Oxytocin receptor),Ki (Vasopressin V1a receptor),SMILES,other results
> 10000 nM,22 µL/min/mg,28.4 nM,2430 nM,COc1ccc(-n2c(C)nnc2N2CC(Oc3ccc(F)cc3Cl)C2)cn1,–
1190 nM,–,18.4 nM,719 nM,COCc1nnc(N2CC(Oc3ccc(F)cc3C)C2)n1-c1ccc(OC)nc1,–
> 10000 nM,–,55.1 nM,1940 nM,COc1ccc(-n2c(C)nnc2N2CC(Oc3ccccc3Cl)C2)cn1,–
> 10000 nM,95 µL/min/mg,31.8 nM,941 nM,COc1ccc(-n2c(C)nnc2N2CC[C@@H](Oc3ccc(F)cc3C)C2)cn1,–
> 10000 nM,23 µL/min/mg,–,111 nM,COc1ccc(-n2c(C)nnc2N2CCC(Oc3ccc(F)cc3C)CC2)cn1,–
> 10000 nM,32 µL/min/mg,35.9 nM,734 nM,COc1ccc(-n2c(C)nnc2N2CC[C@@H](Oc3ccccc3C)C2)cn1,–
> 10000 nM,> 440 µL/min/mg,17.9 nM,586 nM,COCc1nnc(N2CC[C@@H](Oc3ccc(F)cc3C)C2)n1-c1ccc(OC)nc1,–
> 10000 nM,–,17.5 nM,608 nM,COc1ccc(-n2c(C)nnc2N2CC(Oc3ccc(F)cc3C)C2)cn1,–
> 10000 nM,10 µL/min/mg,9.5 nM,1120 nM,COCc1nnc(N2CC(Oc3ccc(F)cc3Cl)C2)n1-c1ccc(OC)nc1,half-life [2]: 0.9 h; Vd (Rattus norvegicus [3]): 2.5 L/kg; half-life [4]: 1.9 h; bioavailability [5]: 62%; Vd (Canis familiaris): 1.3 L/kg; Ki [6]: 3000 nM; Ki [7]: 4400 nM; solubility [8]: 59 µg/mL; CL/F [9]: 8 mL/min/kg; Ki (Substance-P receptor): 6500 nM; bioavailability [10]: 81%; CL/F [11]: 36 mL/min/kg
2770 nM,–,40 nM,1680 nM,COc1ccc(-n2c(C)nnc2N2CC(Oc3cc(F)ccc3C)C2)cn1,–
